Experimental data published in ChEMBL document CHEMBL4266037, “Discovery and Characterization of Cyclotides from Rinorea Species” (J Nat Prod, 2018).
Positions of bridges follow the written chain, without caps; N, C: chain ends. Residues, ends and D or L forms follow the SMILES beside them.

Assays:
[1] = tested on: MM96L; experiment: Cytotoxicity against human MM96L after 24 hrs by MTT assay; type: functional, cell-based
Procedure, shortened: (§1)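 Cells seeded at 3 × 10^3 per well and grown 24 h at 37 °C in 5% CO2. Media: HUVEC in 10% FBS/EBM-2 with supplements; HFF-1 in 15% FBS/DMEM; HT-29 and MDA-MB-231 in 10% FBS/DMEM; MM96L in 10% FBS/RPMI with 2 mM L-glutamine and 1 mM pyruvate. Switched to serum-free medium, then paclitaxel 0.00075–10 μM for 24 or 48 h. MTT added 3 h, formazan taken up in DMSO, A600. Triplicate; IC50 from sigmoidal fit.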

[2] = tested on: HT-29; experiment: Cytotoxicity against human HT-29 after 24 hrs by MTT assay; type: functional, cell-based; details: HT-29, 24 h; procedure, shortened: as §1
[3] = tested on: MDA-MB-231; experiment: Cytotoxicity against human MDA-MB-231 after 24 hrs by MTT assay; type: functional, cell-based; details: MDA-MB-231, 24 h; procedure, shortened: as §1
[4] = tested on: HUVEC; experiment: Cytotoxicity against HUVEC after 24 hrs by MTT assay; type: cell-based; details: Homo sapiens; procedure, shortened: as §1
[5] = tested on: Erythrocyte; experiment: Hemolytic activity against human RBC after 1 hr; type: ADME, cell-based
Procedure, shortened: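 Human red blood cells exposed to test peptides at 0.003–10 μM, with melittin at 0.15–20 μM as the lysis positive control. IC50 given as mean ± SD of three biological replicates.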

[6] = tested on: HFF-1; experiment: Cytotoxicity against human HFF1 after 24 hrs by MTT assay; type: cell-based; details: HFF-1, 24 h; procedure, shortened: as §1
[7] = tested on: MDA-MB-231; experiment: cells; details: Homo sapiens, MDA-MB-231, 48 h
[8] = tested on: HUVEC; experiment: Cytotoxicity against HUVEC after 48 hrs by MTT assay; type: cell-based; details: Homo sapiens; procedure, shortened: as §1
[9] = tested on: MM96L; experiment: Cytotoxicity against human MM96L after 48 hrs by MTT assay; type: functional, cell-based; procedure, shortened: as §1
[10] = tested on: HFF-1; experiment: Cytotoxicity against human HFF1 after 48 hrs by MTT assay; type: cell-based; details: HFF-1, 48 h; procedure, shortened: as §1
[11] = tested on: HT-29; experiment: Cytotoxicity against human HT-29 after 48 hrs by MTT assay; type: functional, cell-based; details: HT-29, 48 h; procedure, shortened: as §1

Compound | IC50 [1] [nM] | IC50 [2] [nM] | IC50 [3] [nM] | IC50 [4] [nM] | IC50 [5] [nM] | IC50 [6] [nM] | IC50 [7] [nM] | IC50 [8] [nM] | IC50 [9] [nM] | IC50 [10] [nM] | IC50 [11] [nM]
CC[C@H](C)[C@@H]1NC(=O)[C@H](C)NC(=O)[C@H](CO)NC(=O)[C@H](CO)NC(=O)[C@H]([C@@H](C)CC)NC(=O)[C@@H]2CSSC[C@@H]3NC(=O)[C@H](C(C)C)NC(=O)[C@H](CCCCN)NC(=O)[C@H](CO)NC(=O)[C@H](CCCCN)NC(=O)[C@@H]4CSSC[C@H](NC(=O)[C@H](CO)NC(=O)[C@H](CCC(=O)O)NC(=O)CNC(=O)[C@H](CSSC[C@H](NC(=O)CNC1=O)C(=O)N[C@@H](CO)C(=O)N4)NC(=O)[C@@H]1CCCN1C(=O)[C@H]([C@@H](C)CC)NC(=O)CNC(=O)[C@H](CC(N)=O)NC(=O)[C@H](CCCNC(=N)N)NC(=O)[C@H](Cc1ccc(O)cc1)NC3=O)C(=O)N[C@@H](C(C)C)C(=O)N[C@@H](Cc1c[nH]c3ccccc13)C(=O)N[C@@H]([C@@H](C)CC)C(=O)N1CCC[C@H]1C(=O)N2 (cyclo(AIGCSCKSKVCYRNGIPCGESCVWIPCISS); disulfide 4-18, 6-22, 11-27) | 650 | 870 | 1500 | 350 | 36000 | 1300 |  |  |  |  | 
CC[C@H](C)[C@@H]1NC(=O)[C@H](Cc2ccc(O)cc2)NC(=O)[C@H](CO)NC(=O)C(N)C(=O)[C@H](CC(N)=O)NC(=O)[C@H](CCCCN)NC(=O)[C@H](CCCCN)NC(=O)[C@@H]2CSSC[C@@H]3NC(=O)[C@H](CCCCN)NC(=O)CNC(=O)[C@H](CCC(N)=O)NC(=O)[C@H](C(C)C)NC(=O)[C@@H]4CSSC[C@H](NC(=O)[C@H]([C@@H](C)O)NC(=O)[C@H](CSSC[C@H](NC1=O)C(=O)NCC(=O)N[C@@H](CCC(=O)O)C(=O)N[C@@H]([C@@H](C)O)C(=O)N4)NC(=O)CNC(=O)[C@@H]1CCCN1C(=O)[C@H]([C@@H](C)O)NC(=O)[C@H](Cc1ccc(O)cc1)NC3=O)C(=O)N[C@@H](CO)C(=O)N[C@@H](Cc1c[nH]c3ccccc13)C(=O)N1CCC[C@H]1C(=O)N[C@@H]([C@@H](C)CC)C(=O)N2 (stereo partly drawn) | 1300 | 5900 | 950 | 1600 | > 10000 | 2100 |  |  |  |  | 
CC(=O)O[C@H]1C(=O)[C@@]2(C)[C@H]([C@H](OC(=O)c3ccccc3)[C@]3(O)C[C@H](OC(=O)[C@H](O)[C@@H](NC(=O)c4ccccc4)c4ccccc4)C(C)=C1C3(C)C)[C@]1(OC(C)=O)CO[C@@H]1C[C@@H]2O [PACLITAXEL] | > 10000 | 70 | 200 | > 10000 |  | > 10000 | 1 | > 10000 | > 10000 | > 10000 | 10
CC[C@H](C)[C@@H]1NC(=O)[C@@H]2CCCN2C(=O)[C@H](CC(C)C)NC(=O)CNC(=O)[C@H](CC(N)=O)NC(=O)[C@H](CCCCN)NC(=O)[C@H](Cc2ccc(O)cc2)NC(=O)[C@@H]2CSSC[C@@H]3NC(=O)[C@H](CCCCN)NC(=O)CNC(=O)[C@H](Cc4ccccc4)NC(=O)[C@H](C(C)C)NC(=O)[C@@H]4CSSC[C@H](NC(=O)[C@H](CO)NC(=O)[C@H](CSSC[C@H](NC1=O)C(=O)NCC(=O)N[C@@H](CCC(=O)O)C(=O)N[C@@H]([C@@H](C)O)C(=O)N4)NC(=O)CNC(=O)[C@@H]1CCCN1C(=O)[C@H]([C@@H](C)O)NC(=O)[C@H](CC(N)=O)NC3=O)C(=O)N[C@@H](CCCNC(=N)N)C(=O)N[C@@H](CCCNC(=N)N)C(=O)N1CCC[C@H]1C(=O)N[C@@H]([C@@H](C)CC)C(=O)N2 (cyclo(CGETCVFGKCNTPGCSCRRPICYKNGLPI); disulfide 1-15, 5-17, 10-22) | > 3000 | > 10000 | > 10000 | > 3000 | > 10000 | > 3000 |  |  |  |  | 
CC[C@H](C)[C@H](NC(=O)CN)C(=O)NCC(=O)N[C@@H](C)C(=O)N[C@H](C(=O)N[C@@H](CC(C)C)C(=O)N[C@@H](CCCCN)C(=O)N[C@H](C(=O)N[C@@H](CC(C)C)C(=O)N[C@H](C(=O)N[C@H](C(=O)NCC(=O)N[C@@H](CC(C)C)C(=O)N1CCC[C@H]1C(=O)N[C@@H](C)C(=O)N[C@@H](CC(C)C)C(=O)N[C@H](C(=O)N[C@@H](CO)C(=O)N[C@@H](Cc1c[nH]c2ccccc12)C(=O)N[C@H](C(=O)N[C@@H](CCCCN)C(=O)N[C@@H](CCCNC(=N)N)C(=O)N[C@@H](CCCCN)C(=O)N[C@@H](CCCNC(=N)N)C(=O)N[C@@H](CCC(N)=O)C(=O)N[C@@H](CCC(N)=O)C(N)=O)[C@@H](C)CC)[C@@H](C)CC)[C@@H](C)O)[C@@H](C)O)C(C)C)C(C)C [MELITTIN] |  |  |  |  | 960 |  |  |  |  |  | 
CC[C@H](C)[C@@H]1NC(=O)[C@@H]2CCCN2C(=O)[C@H](CC(C)C)NC(=O)CNC(=O)[C@H](CC(N)=O)NC(=O)[C@H](CCCCN)NC(=O)[C@H](Cc2ccc(O)cc2)NC(=O)[C@@H]2CSSC[C@@H]3NC(=O)[C@H](CCCCN)NC(=O)CNC(=O)[C@H](CC(C)C)NC(=O)[C@H](CC(C)C)NC(=O)[C@@H]4CSSC[C@H](NC(=O)[C@H](CO)NC(=O)[C@H](CSSC[C@H](NC1=O)C(=O)NCC(=O)N[C@@H](CCC(=O)O)C(=O)N[C@@H]([C@@H](C)O)C(=O)N4)NC(=O)CNC(=O)[C@@H]1CCCN1C(=O)[C@H]([C@@H](C)O)NC(=O)[C@H](Cc1ccc(O)cc1)NC3=O)C(=O)N[C@@H](CCCNC(=N)N)C(=O)N[C@@H](CCCNC(=N)N)C(=O)N1CCC[C@H]1C(=O)N[C@@H](C(C)C)C(=O)N2 (cyclo(CGETCLLGKCYTPGCSCRRPVCYKNGLPI); disulfide 1-15, 5-17, 10-22) | 1100 |  | 2300 | 2600 | > 10000 | 1900 |  |  |  |  | 
CC[C@H](C)[C@@H]1NC(=O)[C@@H]2CCCN2C(=O)[C@H](CCCCN)NC(=O)CNC(=O)[C@H](CC(N)=O)NC(=O)[C@H](CCCCN)NC(=O)[C@H](Cc2ccc(O)cc2)NC(=O)[C@H](CS)NC(=O)[C@H](CC(C)C)NC(=O)[C@H](C(C)C)NC(=O)[C@H](CCCNC(=N)N)NC(=O)[C@H](CCCCN)NC(=O)CNC(=O)[C@@H]2CSSC[C@@H]3NC(=O)[C@H]([C@@H](C)O)NC(=O)[C@H](CCC(=O)O)NC(=O)CNC(=O)[C@H](CSSC[C@H](NC(=O)CNC(=O)[C@@H]4CCCN4C(=O)[C@H]([C@@H](C)O)NC(=O)[C@H](Cc4ccc(O)cc4)NC(=O)[C@H](CS)NC(=O)[C@H](CCCCN)NC(=O)CNC(=O)[C@H](CC(C)C)NC(=O)[C@H](CC(C)C)NC3=O)C(=O)N[C@@H]([C@@H](C)O)C(=O)N2)NC1=O (cyclo(CGETCLLGKCYTPGCTCGKRVLCYKNGKPI); disulfide 1-15, 5-17) | 930 |  | 4400 | 2800 |  | 1700 |  |  |  |  | 
